ChEMBL document CHEMBL1124260, “Synthesis and antitumor activity of quaternary ellipticine glycosides, a series of novel and highly active antitumor agents” (1988)

Tests used:
Mus musculus [1] = test: Antitumor activity against ip implanted L1210 leukemia in mouse after ip administration of 120 mg/kg for 5 days expressed as increase in mean life span; assay type: functional; conditions: 120 h, route intraperitoneal
Outline: (§1)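 Drug was dissolved in 0.9% NaCl, diluted just before use and given ip once daily for 5 consecutive days, starting 24 h after transplant. ILS % = mean survival time of treated vs control mice, observed for 80 days.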

Mus musculus [2] = test: Antitumor activity against ip implanted syngeneic P388 leukemia in mouse after ip administration of 60 mg/kg for 5 days expressed as increase in mean life span; assay type: functional; conditions: 120 h, route intraperitoneal
Outline: (§2)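 Saline-dissolved drug was given ip daily for 5 consecutive days, beginning 24 h post-transplant. ILS % was calculated from treated vs control mean survival time over an 80-day observation period.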

Mus musculus [3] = test: Antitumor activity against ip implanted P388 leukemia in mouse after ip administration of 10 mg/kg for 5 days expressed as increase in mean life span; assay type: functional; conditions: 120 h, route intraperitoneal; outline: as §2
Mus musculus [4] = test: Antitumor activity against ip implanted L1210 leukemia in mouse after iv administration of 16 mg/kg for 5 days expressed as increase in mean life span; conditions: 120 h
Mus musculus [5] = test: Antitumor activity against ip implanted L1210 leukemia in mouse after ip administration of 20 mg/kg for 5 days expressed as increase in mean life span; assay type: functional; conditions: 120 h, route intraperitoneal; outline: as §1
Mus musculus [6] = test: Antitumor activity against ip implanted P388 leukemia in mouse after ip administration of 5 mg/kg for 5 days expressed as increase in mean life span; assay type: functional; conditions: 120 h, route intraperitoneal; outline: as §2
Mus musculus [7] = test: Antitumor activity against ip implanted L1210 leukemia in mouse after ip administration of 40 mg/kg for 5 days expressed as increase in mean life span; assay type: functional; conditions: 120 h, route intraperitoneal; outline: as §1
Mus musculus [8] = test: Number of survivors out of 6 ip implanted P388 leukemia in mouse after ip administration of 40 mg/kg after 80 days; assay type: functional; conditions: route intraperitoneal
Outline: (§3)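 P388 leukemia, 10^6 ascitic cells implanted ip in female BDF1 mice. Drug in saline given ip for 5 consecutive days from 24 h after transplant. Groups of six per dose level. Survivors/total recorded at the 80-day end of observation; ILS % from treated/control mean survival time.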

Mus musculus [9] = test: Antitumor activity against ip implanted L1210 leukemia in mouse after ip administration of 5 mg/kg for 5 days expressed as increase in mean life span; assay type: functional; conditions: Mus musculus, L1210, ip, 120 h, route intraperitoneal; outline: as §1
Mus musculus [10] = test: Number of survivors out of 6 ip implanted L1210 leukemia in mouse after ip administration of 20 mg/kg after 80 days; assay type: functional; conditions: route intraperitoneal
Outline: (§4)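 Female BDF1 mice implanted ip with ascitic fluid holding 10^5 L1210 cells. Saline-dissolved drug given ip daily on days 1-5, starting 24 h after implant. Six mice per dose group, followed 80 days. Survivors/total counted at day 80; ILS % from mean survival time vs controls.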

Mus musculus [11] = test: Antitumor activity against ip implanted L1210 leukemia in mouse after iv administration of 8 mg/kg for 5 days expressed as increase in mean life span; conditions: 120 h
Mus musculus [12] = test: Antitumor activity against ip implanted P388 leukemia in mouse after ip administration of 40 mg/kg for 5 days expressed as increase in mean life span; assay type: functional; conditions: 120 h, route intraperitoneal; outline: as §2
Mus musculus [13] = test: Effect on ip implanted syngeneic B16 melanoma by ip administration for 9 days at 5 mg/kg was measured as increase in mean life span; conditions: 216 h
Mus musculus [14] = test: Inhibition of sc implanted syngeneic colon 38 carcinoma by ip administration at 30 mg/kg on 1, 3, 5, 7, 9 days measured as inhibition ratio; assay type: functional; conditions: route intraperitoneal
Outline: (§5)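 Tumor homogenate (70 mg) implanted into the axillary region of female BDF1 mice. Drug dissolved in 0.9% NaCl and diluted with saline just before use, then given ip on days 1, 3, 5, 7 and 9. Tumor length and width were measured by caliper on day 20 after inoculation and converted to estimated weight. Result reported as treated vs control tumor weight, T/C %.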

Mus musculus [15] = test: Inhibition of sc implanted syngeneic colon 38 carcinoma by ip administration at 40 mg/kg on 1, 3, 5, 7, 9 days measured as inhibition ratio; assay type: functional; conditions: route subcutaneous; outline: as §5
Mus musculus [16] = test: Antitumor activity against ip implanted P388 leukemia in mouse after ip administration of 1.25 mg/kg for 5 days expressed as increase in mean life span; assay type: functional; conditions: 120 h, route intraperitoneal; outline: as §2
Mus musculus [17] = test: Antitumor activity against ip implanted L1210 leukemia in mouse after ip administration of 10 mg/kg for 5 days expressed as increase in mean life span; assay type: functional; conditions: route intraperitoneal, 10 mg/kg; outline: as §1
Mus musculus [18] = test: Antitumor activity against ip implanted P388 leukemia in mouse after ip administration of 20 mg/kg for 5 days expressed as increase in mean life span; assay type: functional; conditions: 120 h, route intraperitoneal; outline: as §2
Mus musculus [19] = test: Inhibition of sc implanted syngeneic colon 38 carcinoma by ip administration at 20 mg/kg on 1, 3, 5, 7, 9 days measured as inhibition ratio; assay type: functional; conditions: route subcutaneous; outline: as §5
Mus musculus [20] = test: Number of survivors out of 6 ip implanted L1210 leukemia mouse, tested after 80 days at 30 mg/kg; assay type: functional; conditions: route intraperitoneal; outline: as §4
Mus musculus [21] = test: Antitumor activity against ip implanted P388 leukemia in mouse after iv administration of 32 mg/kg for 5 days expressed as increase in mean life span; conditions: 120 h
Mus musculus [22] = test: Antitumor activity against ip implanted L1210 leukemia in mouse after ip administration of 30 mg/kg for 5 days expressed as increase in mean life span; assay type: functional; conditions: Mus musculus, L1210, ip, 120 h, route intraperitoneal; outline: as §1
Mus musculus [23] = test: Number of survivors out of 6 ip implanted P388 leukemia in mouse after ip administration of 10 mg/kg after 80 days; assay type: functional; conditions: route intraperitoneal; outline: as §3
Mus musculus [24] = test: Antitumor activity against ip implanted L1210 leukemia in mouse after iv administration of 32 mg/kg for 5 days expressed as increase in mean life span; conditions: 120 h
Mus musculus [25] = test: Effect on ip implanted syngeneic B16 melanoma by ip administration for 9 days at 10 mg/kg was measured as increase in mean life span; conditions: 216 h
Mus musculus [26] = test: Number of survivors out of 6 ip implanted P388 leukemia in mouse after ip administration of 20 mg/kg after 80 days; assay type: functional; conditions: route intraperitoneal; outline: as §3
Mus musculus [27] = test: Number of survivors out of 6 ip implanted L1210 leukemia in mouse after ip administration of 10 mg/kg after 80 days; assay type: functional; conditions: route intraperitoneal; outline: as §4
Mus musculus [28] = test: Antitumor activity against ip implanted L1210 leukemia in mouse after ip administration of 1.25 mg/kg for 5 days expressed as increase in mean life span; assay type: functional; conditions: 120 h, route intraperitoneal; outline: as §1
Mus musculus [29] = test: Effect on ip implanted syngeneic B16 melanoma by ip administration of 20 mg/kg for 9 days measured as increase in mean life span; conditions: 216 h
Mus musculus [30] = test: Number of survivors out of 6 ip implanted L1210 leukemia in mouse after ip administration of 40 mg/kg after 80 days; assay type: functional; conditions: route intraperitoneal; outline: as §4
Mus musculus [31] = test: Antitumor activity against ip implanted P388 leukemia in mouse after ip administration of 2.5 mg/kg for 5 days expressed as increase in mean life span; assay type: functional; conditions: 120 h, route intraperitoneal; outline: as §2
Mus musculus [32] = test: Antitumor activity against ip implanted L1210 leukemia in mouse after ip administration of 2.5 mg/kg for 5 days expressed as increase in mean life span; assay type: functional; conditions: 120 h, route intraperitoneal; outline: as §1
Mus musculus [33] = test: Effect on ip implanted syngeneic B16 melanoma by ip administration for 9 days at 2.5 mg/kg was measured as increase in mean life span; conditions: 216 h
Mus musculus [34] = test: Antitumor activity against ip implanted P388 leukemia in mouse after iv administration of 2.5 mg/kg for 5 days expressed as increase in mean life span; conditions: 120 h
Mus musculus [35] = test: Number of survivors out of 6 ip implanted P388 leukemia in mouse after ip administration of 2.5 mg/kg after 80 days; assay type: functional; conditions: route intraperitoneal; outline: as §3
Mus musculus [36] = test: Antitumor activity against ip implanted L1210 leukemia in mouse after iv administration of 2.5 mg/kg for 5 days expressed as increase in mean life span; conditions: 120 h
Mus musculus [37] = test: Inhibition of sc implanted syngeneic colon 38 carcinoma by ip administration at 2.5 mg/kg on 1, 3, 5, 7, 9 days measured as inhibition ratio; assay type: functional; conditions: route subcutaneous; outline: as §5

Molecule `Cc1c2ccncc2c(C)c2c1[nH]c1ccccc12` [ELLIPTECINE] has an ILS at 120 mg/kg (Mus musculus [1]) of 128% and an ILS at 60 mg/kg (Mus musculus [2]) of 139%.
`Cc1c2cc[n+]([C@@H]3O[C@H](CO)[C@H](O)[C@@H]3O)cc2c(C)c2c1[nH]c1ccc(O)cc12.[Cl-]` (stereo in doubt; 43a) gave an ILS at 10 mg/kg (Mus musculus [3]) greater than 332%, an ILS at 16 mg/kg (Mus musculus [4]) of 81% and an ILS at 20 mg/kg (Mus musculus [5]) greater than 503%. For the same molecule, the ILS at 5 mg/kg (Mus musculus [6]) was 158%, the ILS at 40 mg/kg (Mus musculus [7]) was greater than 281% and the Cures (Mus musculus [8]) was 2. The ILS at 5 mg/kg (Mus musculus [9]) was 102%, the Cures (Mus musculus [10]) was 3 and the ILS at 8 mg/kg (Mus musculus [11]) was 49%. For the same molecule, the ILS at 40 mg/kg (Mus musculus [12]) was greater than 220%, the ILS at 5 mg/kg (Mus musculus [13]) was 39% and the T/C (Mus musculus [14]) was 19%. For the same molecule, the T/C (Mus musculus [15]) was 8%, the ILS at 1.25 mg/kg (Mus musculus [16]) was 68% and the ILS (Mus musculus [17]) was greater than 377%. For the same molecule, the ILS at 20 mg/kg (Mus musculus [18]) was greater than 510%, the T/C (Mus musculus [19]) was 61% and the Cures (Mus musculus [20]) was 6. The ILS at 32 mg/kg (Mus musculus [21]) was 176%, the ILS at 30 mg/kg (Mus musculus [22]) was greater than 967% and the Cures (Mus musculus [23]) was 2. For the same molecule, the ILS at 32 mg/kg (Mus musculus [24]) was 134%, the ILS at 10 mg/kg (Mus musculus [25]) was 44% and the Cures (Mus musculus [26]) was 4. It also gave a Cures (Mus musculus [27]) of 2, an ILS at 1.25 mg/kg (Mus musculus [28]) of 46% and an ILS at 20 mg/kg (Mus musculus [29]) of 77%. It also gave a Cures (Mus musculus [30]) of 1.
Work on `COc1cccc2c1C(=O)c1c(O)c3c(c(O)c1C2=O)C[C@@](O)(C(=O)CO)C[C@@H]3O[C@H]1C[C@H](N)[C@H](O)[C@H](C)O1` [DOXORUBICIN] yielded an ILS at 2.5 mg/kg (Mus musculus [31]) greater than 675%, an ILS at 2.5 mg/kg (Mus musculus [32]) of 90% and an ILS at 2.5 mg/kg (Mus musculus [33]) greater than 257%. The ILS at 2.5 mg/kg (Mus musculus [34]) was 65%, the Cures (Mus musculus [35]) was 5 and the ILS at 2.5 mg/kg (Mus musculus [36]) was 30%. The T/C (Mus musculus [37]) was 31%.
